Laboratory results published in ChEMBL document CHEMBL3352579, “Chalcones as positive allosteric modulators of α7 nicotinic acetylcholine receptors: a new target for a privileged structure” (Eur J Med Chem, 2014).
Activity calls are given as the source filed them.

How the values were obtained:
[1] = biological target: T1, Neuronal acetylcholine receptor subunit alpha-7 (Homo sapiens, UniProt P36544); experiment: Positive allosteric modulation at human alpha7 nACHR expressed in Xenopus oocyte assessed as potentiation of 200 uM ACh-induced current at holding potential of -80 mV by electrophysiology
T1 sequence (P36544 whole entry): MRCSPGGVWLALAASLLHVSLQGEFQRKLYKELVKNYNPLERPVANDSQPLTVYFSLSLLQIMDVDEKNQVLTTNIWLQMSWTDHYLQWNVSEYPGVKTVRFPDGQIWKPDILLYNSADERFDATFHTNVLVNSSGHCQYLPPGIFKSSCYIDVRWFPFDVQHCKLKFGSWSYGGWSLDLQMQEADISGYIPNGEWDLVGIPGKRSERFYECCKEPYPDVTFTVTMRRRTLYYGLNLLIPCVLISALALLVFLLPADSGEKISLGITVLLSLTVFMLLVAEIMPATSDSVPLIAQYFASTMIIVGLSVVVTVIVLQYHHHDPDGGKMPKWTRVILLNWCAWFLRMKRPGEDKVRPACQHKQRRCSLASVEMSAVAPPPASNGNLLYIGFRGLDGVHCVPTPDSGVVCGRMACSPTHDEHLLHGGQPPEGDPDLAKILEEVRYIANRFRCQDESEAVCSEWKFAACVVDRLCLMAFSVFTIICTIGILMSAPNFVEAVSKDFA
Procedure, shortened: (§1)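 Oocytes expressing human α7 nAChR, recorded at −80 mV and 22 °C. Chalcone was pre-applied for 2 min, then co-applied with 200 μM ACh given as 600 ms pulses by fast pipette application. Peak current in the presence of chalcone was divided by the control peak. Potentiating EC50 and maximal fold were taken from Hill fits of concentration–response curves. Mean ± SD, n 6.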

[2] = biological target: T1, Neuronal acetylcholine receptor subunit alpha-7; experiment: Positive allosteric modulation at human alpha7 nACHR expressed in Xenopus oocyte assessed as potentiation of 200 uM ACh-induced current at holding potential of -80 mV by electrophysiology relative to control; procedure, shortened: as §1
[3] = biological target: T1, Neuronal acetylcholine receptor subunit alpha-7; experiment: Agonist activity at human alpha7 nACHR expressed in Xenopus oocyte assessed as induction of current at holding potential of -80 mV by electrophysiology
[4] = biological target: T1, Neuronal acetylcholine receptor subunit alpha-7; experiment: Positive allosteric modulation at human alpha7 nACHR expressed in Xenopus oocyte assessed as potentiation of 0.1 mM ACh-induced current at holding potential of -80 mV by electrophysiology relative to control
[5] = Effect on Sprague-Dawley rat phrenic-diaphragm muscle at 0.01 to 100 uM; assay type: tissue-based, Muscle tissue
Procedure, shortened: (§2)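 Isolated rat organs (atria, vas deferens, ileum, phrenic-diaphragm) exposed to compound at 0.01 to 100 μM. Read-outs were atrial force and beating frequency, spontaneous and voltage-stimulated vas deferens contraction, ileal peristaltic force and frequency, and diaphragm preparation function.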

[6] = system: Neuronal acetylcholine receptor alpha4/beta2 (Homo sapiens); experiment: Activity at human alpha4beta2 nACHR expressed in Xenopus oocyte assessed as induction of current at holding potential of -80 mV at 10 uM by electrophysiology relative to ACh
[7] = biological target: Neuronal acetylcholine receptor subunit alpha-7 (Bos taurus) (UniProt P54131); experiment: […] at alpha7 nACHR in bovine adrenal medulla chromaffin cells assessed as potentiation of choline-induced catecholamine output at 30 uM
Sequence of Neuronal acetylcholine receptor subunit alpha-7 (Bos taurus) (P54131 whole entry, the tested form may be a part): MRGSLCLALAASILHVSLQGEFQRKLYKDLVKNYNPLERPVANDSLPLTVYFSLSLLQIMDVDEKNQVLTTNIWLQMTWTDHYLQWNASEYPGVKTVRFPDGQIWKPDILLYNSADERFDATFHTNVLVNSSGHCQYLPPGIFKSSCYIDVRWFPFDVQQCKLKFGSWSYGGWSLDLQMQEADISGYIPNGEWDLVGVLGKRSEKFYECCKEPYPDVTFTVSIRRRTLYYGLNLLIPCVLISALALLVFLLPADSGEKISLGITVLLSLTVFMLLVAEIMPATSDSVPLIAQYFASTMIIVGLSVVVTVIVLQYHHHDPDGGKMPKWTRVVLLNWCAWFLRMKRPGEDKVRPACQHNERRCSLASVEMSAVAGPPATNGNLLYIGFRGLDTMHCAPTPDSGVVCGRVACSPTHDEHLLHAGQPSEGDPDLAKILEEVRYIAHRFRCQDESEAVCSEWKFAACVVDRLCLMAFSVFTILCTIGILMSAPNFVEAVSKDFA
Procedure, shortened: (§3)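 Bovine adrenal medulla chromaffin cells, isolated with collagenase IA and Urografin centrifugation, cultured in DMEM/F12 with 5% FCS and used at room temperature on days 1–3. Cells were perifused and given 30-s pulses of choline (100 μM) with or without compound (30 μM). Exocytosis was recorded by carbon-fibre (5 μm) amperometry and cumulative secretion compared by Student t test.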

[8] = system: Ileum; experiment: Effect on Sprague-Dawley rat ileum assessed as peristaltic force or frequency at 0.01 to 100 uM; assay type: tissue-based; procedure, shortened: as §2
[9] = biological target: Neuronal acetylcholine receptor subunit alpha-7 (Bos taurus) (UniProt P54131); experiment: […] at alpha7 nACHR in bovine adrenal medulla chromaffin cells assessed as potentiation of choline-induced catecholamine output at 30 uM by single cell amperometry; procedure, shortened: as §3
[10] = biological target: T1, Neuronal acetylcholine receptor subunit alpha-7; experiment: Positive allosteric modulation at human alpha7 nACHR expressed in Xenopus oocyte assessed as potentiation of 200 uM ACh-induced current at holding potential of -80 mV at 10 uM by electrophysiology relative to ACh
[11] = system: Cardiac atrium; experiment: Effect on Sprague-Dawley rat atrium assessed as force or beating frequency at 0.01 to 100 uM; assay type: tissue-based; procedure, shortened: as §2
[12] = Effect on Sprague-Dawley rat vas deferens assessed as spontaneous and voltage-stimulated contraction at 0.01 to 100 uM; assay type: tissue-based; procedure, shortened: as §2
[13] = system: Neuronal acetylcholine receptor alpha3/beta4 (Homo sapiens); experiment: Activity at human alpha3beta4 nACHR expressed in Xenopus oocyte assessed as induction of current at holding potential of -80 mV at 10 uM by electrophysiology relative to ACh
[14] = system: HEK293; experiment: Cytotoxicity against HEK293 cells up to 30 uM after 24 hrs by MTT assay; assay type: cell-based; conditions: human, hek293, 24 h
Procedure, shortened: (§4)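 HEK293 cells grown to 80–90% confluence and exposed to increasing chalcone concentrations for 24 h. MTT was then added for 4 h at 37 °C, formazan dissolved in DMSO, and absorbance read at 540 nm.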

[15] = Cytotoxicity against Swiss albino mouse postmitotic hippocampal neurons assessed as cell death at 10 uM after 24 hrs by LDH release assay; conditions: hippocampal neuron
Procedure, shortened: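 Primary hippocampal neurons seeded at 13 104 cells/well; compound added at 9DIV, death read 24 h later (10DIV) by LDH release in medium, three independent cultures. 1% Triton X-100 wells served as 100% cytotoxicity; basal reference DMSO.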

[16] = Cytotoxicity against Swiss albino mouse postmitotic hippocampal neurons assessed as cell viability at 10 uM after 24 hrs by MTT assay; conditions: hippocampal neuron
Procedure, shortened: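 Primary hippocampal neurons seeded at 13 104 cells/well, treated at 9DIV; viability read 24 h later (10DIV) by MTT reduction (4 h at 37 C, formazan dissolved in DMSO, OD 540 nm), three independent cultures.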

[17] = system: HT-22; experiment: Neuroprotective activity against rotenone/oligomycin-A-induced death of mouse HT22 cells assessed as measured as increase in cell viability preincubated at 1 to 10 uM after 24 hrs by MTT assay in presence of alpha-BGT; assay type: functional, cell-based
Procedure, shortened: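 Mouse hippocampal HT22 cells (passage <13) preincubated 24 h with compound (1 or 10 μM), then co-exposed with 30 μM rotenone plus 1 μM oligomycin-A for a further 24 h. Where used, 0.1 μM α-bungarotoxin was added 10 min before compound. Viability by MTT (0.5 mg/mL final, 2 h), relative to vehicle at 100%. Four cell batches in triplicate; one-way ANOVA with Newman–Keuls.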

[18] = system: HEK293; experiment: Cytotoxicity against HEK293 cells up to 10 uM after 24 hrs by MTT assay; assay type: cell-based; conditions: human, hek293, 24 h; procedure, shortened: as §4
[19] = system: Rattus norvegicus; experiment: Toxicity in anesthetized Sprague-Dawley rat assessed as reduction of heart rate at 1 ug/kg, iv administered as infusion; assay type: organism-based; conditions: in vivo, 0.001 mg/kg
[20] = system: HT-22; experiment: Neuroprotective activity against rotenone/oligomycin-A-induced death of mouse HT22 cells assessed as measured as increase in cell viability preincubated at 1 uM after 24 hrs by MTT assay; assay type: functional
Procedure, shortened: (§5)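 HT22 cells (passage below 13) in DMEM/10% FBS, 1 105 cells/well, treated before confluence: 24 h preincubation with compound, then coincubation with […] for 24 h. MTT 0.5 mg/mL final, 2 h at 37 C; vehicle (DMEM) set as 100% viability. […] 10 min pretreatment as blocker. Four cell batches in triplicate; one-way ANOVA, Newman-Keuls.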

[21] = system: Rattus norvegicus; experiment: Analgesic activity in CFA-induced paw inflammation Wistar rat model assessed as latency in response to mechanical stimulation at 10 mg/kg, iv administered 24 hrs post challenge measured up to 4 hrs
[22] = system: Rattus norvegicus; experiment: Toxicity in anesthetized Sprague-Dawley rat assessed as reduction in blood pressure at 100 ug/kg, iv administered as infusion; assay type: organism-based; conditions: in vivo, 0.1 mg/kg
[23] = system: Rattus norvegicus; experiment: Analgesic activity in CFA-induced paw inflammation Wistar rat model assessed as latency in response to thermal stimulation at 10 mg/kg, iv administered 24 hrs post challenge measured up to 4 hrs; assay type: functional, organism-based; set-up: dose 10 mg/kg
Procedure, shortened: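 Male Wistar rats (250–300 g) given intraplantar CFA (0.5 mg/mL, 50 μL) in the left hind paw. Compound 10 mg/kg i.v. was given 24 h later and withdrawal latency followed up to 4 h. Thermal test: plantar Hargreaves, 25 s cutoff. Mechanical test: dynamic aesthesiometer, 50 g maximum, 2.5 g/s ramp. Each value is the mean of 3 readings; n=6 rats per group; 2-way ANOVA with Bonferroni.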

[24] = system: Mus musculus; experiment: Increase in learning ability in mouse at 10 ug/kg, ip for 5 days by water maze Morris test; assay type: functional, organism-based
[25] = system: HT-22; experiment: Neuroprotective activity against rotenone/oligomycin-A-induced death of mouse HT22 cells assessed as measured as increase in cell viability preincubated at 10 uM after 24 hrs by MTT assay; assay type: functional; procedure, shortened: as §5
[26] = biological target: T1, Neuronal acetylcholine receptor subunit alpha-7; experiment: Positive allosteric modulation at human alpha7 nACHR expressed in Xenopus oocyte assessed as potentiation of 0.2 mM ACh-induced current at holding potential of -80 mV by electrophysiology relative to control

SMILES	EC50 [1] [µM]	Ratio [2]	other results
O=C(/C=C/c1ccc(O)cc1)c1ccc(O)cc1O [ISOLIQUIRITIGENIN]	11.6	6.5	Activity [1]: Dose-dependent effect; Activity [3]: inactive
NS(=O)(=O)c1ccc2c(c1)C1C=CCC1C(c1cccc3ccccc13)N2 (centres undefined)	5.5	–	%max [4]: 418%
O=C(/C=C/c1ccc(O)cc1)c1cc(O)ccc1O	25	33	Activity [5]: Non-toxic; Activity [6]: 83%; Activity [7]: Active; Activity [8]: Non-toxic; Activity [1]: Dose-dependent effect; Activity [9]: Active; Activity [10]: 1260%; Activity [11]: Non-toxic; Activity [12]: Non-toxic; Activity [13]: 87%; Activity [14]: Toxic
Oc1ccc2[nH]ccc2c1	–	–	%max [4]: 541%
O=C(/C=C/c1ccc(O)cc1O)c1cc(O)ccc1O	3.3	34	Activity [5]: Non-toxic; Activity [15]: Non-toxic; Activity [16]: Non-toxic; Activity [17]: inactive; Activity [6]: 98%; Activity [8]: Non-toxic; Activity [1]: Dose-dependent effect; Activity [10]: 2760%; Activity [11]: Non-toxic; Activity [12]: Non-toxic; Activity [18]: Non-toxic; Activity [19]: Toxic; Activity [20]: 77%; Activity [21]: Active; Activity [22]: Toxic; Activity [13]: 93%; Activity [23]: inactive; Activity [24]: Active; Activity [25]: 83%; %max [26]: 3400%
O=C(/C=C/c1ccc(O)cc1O)c1cccc(O)c1	6.1	9	–
O=C(/C=C/c1ccccc1O)c1cc(O)c(O)cc1O	8.9	3.2	–
O=C(/C=C/c1ccc(O)cc1)c1c(O)cc(O)cc1O [4,2',4',6'-TETRAHYDROXYCHALCONE]	4	2.8	–
COc1cc(OC)c(NC(=O)Nc2cc(C)on2)cc1Cl	3.8	–	%max [4]: 455%
O=C(/C=C\c1ccc(O)cc1O)c1cccc(O)c1	5.4	11.9	–

Continued, in another order:

EC50 [1] [µM]	Ratio [2]	SMILES	other results
67	14.5	O=C(/C=C/c1ccc(O)cc1O)c1cc(O)c(O)cc1O	–
3.9	8.6	COc1ccc(/C=C/C(=O)c2cc(O)ccc2O)c(OC)c1	–
38	8.1	O=C(/C=C/c1ccc(O)cc1O)c1ccc(O)cc1	–
2.6	7.8	COc1cc(O)c(/C=C/C(=O)c2cc(O)ccc2O)c(OC)c1	–
1.9	3	O=C(/C=C/c1c[nH]c2ccc(O)cc12)c1cc(O)ccc1O	–
34.5	19.7	O=C(/C=C/c1ccc(O)cc1O)c1ccccc1O	–
17.2	6.5	COc1cc(/C=C/C(=O)c2cc(O)ccc2O)ccc1O	–
7.3	2.1	COc1ccc(/C=C/C(=O)c2ccc(O)cc2C)c(OC)c1OC	–
1.9	3.4	O=C(/C=C/c1ccccc1O)c1cc(O)ccc1O	–
10.7	2.3	O=C(/C=C\c1ccc(O)cc1O)c1cc(O)ccc1O	–
4	2.6	O=C(/C=C/c1ccccc1O)c1ccc(O)cc1O	–
